Data taken from ChEMBL document CHEMBL1139132, “N-caffeoylphenalkylamide derivatives as bacterial efflux pump inhibitors” (2007).
In brackets after ≈: the same amount, converted by molar mass.

Assays:
Format in all cases: functional
[1] = tested on: Staphylococcus aureus; assay: Inhibition of NorA pump in fluoroquinolone-resistant Staphylococcus aureus SA1199B assessed as drug level causing 4-fold reduction of Norfloxacin MIC
How it was run: (§1)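 SA-1199B, which overexpresses NorA, tested by dilution MIC. Norfloxacin MIC measured with and without added test agent. Potentiation expressed as the fold reduction of the norfloxacin MIC relative to norfloxacin alone, at the stated agent concentration.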

[2] = tested on: Staphylococcus aureus; assay: Inhibition of NorA pump in fluoroquinolone-resistant Staphylococcus aureus SA1199B assessed as drug level causing reduction of Norfloxacin MIC; how it was run: as §1
[3] = tested on: Staphylococcus aureus; assay: Antimicrobial activity against fluoroquinolone-resistant Staphylococcus aureus SA1199B
How it was run: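 S. aureus SA-1199B, which overexpresses the NorA MDR efflux pump. MIC determined by the standard dilution method for aerobically growing bacteria.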

[4] = tested on: Staphylococcus aureus; assay: Inhibition of NorA pump in fluoroquinolone-resistant Staphylococcus aureus SA1199B assessed as drug level causing 8-fold reduction of Norfloxacin MIC; how it was run: as §1
[5] = tested on: Staphylococcus aureus; assay: Inhibition of NorA pump in fluoroquinolone-resistant Staphylococcus aureus SA1199B assessed as drug level causing 16-fold reduction of Norfloxacin MIC; how it was run: as §1
[6] = tested on: Staphylococcus aureus; assay: Inhibition of NorA pump in fluoroquinolone-resistant Staphylococcus aureus SA1199B assessed as drug level causing 2-fold reduction of Norfloxacin MIC; how it was run: as §1

SMILES	Activity [1] [µM]	MIC [3] [µM]	Activity [4] [µM]	other results
COc1ccc(/C=C/C(=O)NCCc2ccccc2)cc1OC	322	–	–	–
COc1ccc(CCC(=O)NCCc2ccc(O)c(O)c2)cc1OC	–	–	–	Activity [2]: 290 µM
COc1ccc(/C=C/C(=O)NCCc2c[nH]c3ccccc23)cc1OC	29	> 366	57	Activity [5]: 286 µM
COc1ccc(/C=C/C(=O)NCCc2ccc(O)c(O)c2)cc1OC	146	–	292	–
COc1ccc(/C=C/C(=O)NCCc2ccc(OC)c(OC)c2)cc1OC	–	–	162	Activity [6]: 54 µM
COc1cc(/C=C/C(=O)NCCc2ccc(O)c(O)c2)cc(OC)c1OC	268	–	–	–
COc1ccc(/C=C/C(=O)NCCc2cc(O)c(O)c(O)c2)cc1OC	–	356 (≈ 128 µg/mL)	–	Activity [2]: 56 µM
O=C(/C=C/c1ccccc1)NCCc1ccc(O)c(O)c1	70	> 452	–	Activity [5]: 353 µM
O=C(/C=C/c1ccc(O)c(O)c1)NCCc1ccc(O)c(O)c1	63	≥ 406	317	–
CCn1cc(C(=O)O)c(=O)c2cc(F)c(N3CCNCC3)cc21 [NORFLOXACIN]	–	100 (≈ 31.9 µg/mL)	–	–
COC(=O)[C@H]1[C@H]2C[C@@H]3c4[nH]c5cc(OC)ccc5c4CCN3C[C@H]2C[C@@H](OC(=O)c2cc(OC)c(OC)c(OC)c2)[C@@H]1OC [RESERPINE]	–	–	–	MIC ([4]; Staphylococcus aureus, SA1199B): 33 µM (≈ 20.1 µg/mL)
